NR2E3 ag-1 = NR2E3 agonists in two-hybrid cells, primary screen, cell-based, luminescence, CHO-S, Gal4-NCOR/VP16-NR2E3; inhibition of corepressor binding, % at 3.98 µM; Photoreceptor-specific nuclear receptor (Homo sapiens), Q9Y5X4; luciferase; hit rate 0.35% among 360,000;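 active = inhibition above the mean of all tested compounds plus 3 SD, cut at about 70% in these data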;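 note: 0% = DMSO with NR2E3 transfected cells and 100% = cells lacking NR2E3 construct; higher means lower luciferase signal from less NR2E3 corepressor binding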
Target sequence (Q9Y5X4 whole entry, looked up, the tested form may be a part): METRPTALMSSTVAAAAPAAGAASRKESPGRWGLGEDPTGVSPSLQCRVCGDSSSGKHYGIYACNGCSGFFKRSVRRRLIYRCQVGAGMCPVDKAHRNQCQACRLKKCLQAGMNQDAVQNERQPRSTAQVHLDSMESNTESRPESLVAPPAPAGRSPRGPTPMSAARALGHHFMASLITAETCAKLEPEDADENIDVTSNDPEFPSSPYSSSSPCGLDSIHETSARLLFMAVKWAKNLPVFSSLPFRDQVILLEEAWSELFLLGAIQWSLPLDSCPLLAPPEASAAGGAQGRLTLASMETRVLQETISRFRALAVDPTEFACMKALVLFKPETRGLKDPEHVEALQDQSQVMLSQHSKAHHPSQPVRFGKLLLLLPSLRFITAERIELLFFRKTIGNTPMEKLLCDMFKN
Jurkat NFkB inh = inhibitors of induced NF-kB luciferase reporter, primary screen, TCR NF-kB activation inhibitor project, cell-based, luminescence, uHTS | inhibition, % at 4 µM | Jurkat, PMA/ionomycin-induced NF-kB luciferase reporter | AID 435003, 2010 | hit rate 0.53% among 330,000; in the data active = inhibition above about 50%
GalR3 antag = GalR3 antagonists in HEK293 cells, primary screen, cell-based, fluorescence readout | Galanin receptor type 3 (Homo sapiens), O60755 | HEK293 GalR3-CNG cAMP membrane potential fluorescence; galR3 body fused to GalR1 C-terminus | inhibition, % at 3 µM | hit rate 0.44% among 360,000 | AID 651719, 2012;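 active = inhibition above the screen-wide average plus 3 SD, cut at about 13% in these data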;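 note: forskolin and galanin both at EC90 stimulate the cells; cAMP rise reported by CNG channel membrane potential dye signal; 0% = forskolin plus galanin with DMSO and 100% = forskolin alone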
Target sequence (O60755 1-299 limits assumed): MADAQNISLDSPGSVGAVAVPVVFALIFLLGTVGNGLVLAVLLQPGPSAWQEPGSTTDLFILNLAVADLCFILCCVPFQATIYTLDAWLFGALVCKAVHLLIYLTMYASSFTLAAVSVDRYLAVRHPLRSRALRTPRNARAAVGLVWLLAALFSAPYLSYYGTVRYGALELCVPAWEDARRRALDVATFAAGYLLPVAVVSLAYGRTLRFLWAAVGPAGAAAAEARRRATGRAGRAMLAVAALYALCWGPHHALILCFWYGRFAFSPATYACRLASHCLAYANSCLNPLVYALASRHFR
Gli-Sufu block = Gli-Sufu pathway antagonists, primary screen, luciferase luminescence, Sufu-KO-LIGHT cells, uHTS; Sufu-KO-LIGHT fibroblasts, Gli luciferase reporter luminescence; inhibition, % at 5 µM; hit rate 0.74% among 340,000;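 active = inhibition above about 55%, limit read from the data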;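 note: 0% = DMSO-treated cells and 100% = wells with medium but no cells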
NR2E3 ag-2 = inhibitors of NR2E3-RetCOR corepressor binding, primary screen, NR2E3 agonist project, biochemical, TR-FRET, GST-NR2E3, biotin-RetCOR; Photoreceptor-specific nuclear receptor (Homo sapiens), Q9Y5X4; 1536-well; inhibition of corepressor binding, % at 4.78 µM; hit rate 0.12% among 320,000; AID 2300, 2010;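 active = percent inhibition above the cutoff of mean plus 3 SD of all tested compounds, set per screening campaign, cut at about 20% in these data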;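 note: 0% = DMSO wells and 100% = biotin wells as full block of FRET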
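System: GST-NR2E3 and biotin-RetCOR proteins; probe or stimulus: 7 nM biotin-RetCOR; doses: compound at 4.8 µM, single dose; schedule: Compound–protein incubation for 5 h at 4 °C; detection: time-resolved FRET; read-out: percent inhibition; controls: biotin wells as high control, 0.6% DMSO wells as low control; format: 1536-well plates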
697 NFkB inh = inhibitors of PMA/ionomycin-induced NF-kB reporter, 697 cells, primary screen, B-cell NF-kB inhibitor project, cell-based, luminescence, uHTS; hit rate 0.33% among 330,000; inhibition, % at 4 µM; 697 B-cell NF-kB luciferase reporter, 16 h; AID 435022, 2010; in the data active = inhibition above about 35%
Jurkat NFkB conf = PMA/ionomycin-induced NF-kB reporter inhibitors, Jurkat retest, confirmation, T-cell NF-kB inhibitor project, cell-based, luminescence, single concentration | shares compounds with Jurkat NFkB inh | Jurkat NF-kB luciferase, 16 h | inhibition, % at 4 µM | hit rate 27% among 2,700 | AID 435020, 2010;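 active = inhibition reaching about 45% at 4 µM in either replicate, limit read from the data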;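 note: plate controls were PMA/ionomycin stimulated DMSO wells for no effect and unstimulated DMSO wells for full effect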
Numbers without * were called inactive; x = no result shown. An excerpt weighted towards active compounds, which were near 1.8% of everything screened.

SMILES | NR2E3 ag-1 | Jurkat NFkB inh | GalR3 antag | Gli-Sufu block | NR2E3 ag-2 | 697 NFkB inh | Jurkat NFkB conf
CCOC(=O)c1ccc(NC(=O)Nc2ccon2)cc1 | -41 | 58* | 2 | 42 | 4 | -7 | 34
NC(=O)CC(NC(=O)Cc1ccc(Br)cc1)c1ccc(NCC2CC2)c([N+](=O)[O-])c1 (configuration not stated) | 10 | 51* | -5 | 15 | 3 | 8 | 24
CCSc1cnn(-c2ccccc2)c(=O)c1Cl | 10 | -10 | -5 | -9 | 0 | -20 | x
CC1CCCCN1c1ncnc2ccccc12 (configuration not stated) | 33 | 23 | -11 | 22 | 2 | -60 | x
CCCOc1ccc(/C=N/Nc2cc(N3CCOCC3)ncn2)c(O)c1 | 24 | 55* | -8 | 18 | 4 | -71 | 76*
Cc1ccc(OCc2cc(C(=O)N(C)C3CCCc4ccccc43)no2)cc1C (configuration not stated) | -67 | x | -9 | x | x | x | x
C=CCN1C(=O)c2n[nH]c(C)c2C1c1ccc(C)cc1 (configuration not stated) | x | x | -4 | x | x | x | x
COc1ccc2cc(CCNC(=O)c3ccc(S(=O)(=O)N4CCCC4)cc3)c(=O)[nH]c2c1 | 11 | -12 | 0 | 5 | -1 | 17 | x
CCSc1nccc(-c2nn(-c3ccc(C)cc3)ccc2=O)n1 | -128 | 51* | -1 | -3 | -1 | -48 | 27
CCOC(=O)CSc1nnc(COc2cccc(C)c2)o1 | -39 | 6 | -3 | 3 | 5 | 14 | x
CCSc1nnc2n(-c3ccc(OC)cc3)c(=O)c3c4c(sc3n12)CCCC4 | 15 | 29 | -5 | -1 | -2 | 15 | x
COc1ccc(N2CCN(C(C)C(=O)N3CCc4ccccc43)CC2)cc1 (configuration not stated) | 11 | -35 | -10 | -13 | 2 | -18 | x
C=C1C(C(=O)Nc2cccc(OC)c2)C1C(=O)Nc1cccc(OC)c1 (configuration not stated) | -37 | -12 | -4 | -10 | 2 | 8 | x
CN1CCSc2ccc(C(=O)Nc3cccc(F)c3)cc21 | -109 | -153 | 3 | -49 | 4 | -1 | -15
O=C(O)c1cc2c(cc1NC(=O)c1ccccc1OC(F)F)OCCCO2 | -26 | -11 | -8 | 6 | 4 | 3 | x
O=C(CSc1nc2ccc(Cl)cc2[nH]1)c1cccs1 | -42 | -54 | -4 | -10 | -3 | -15 | x
Cc1[nH]c2ccccc2c1/C=N/NC(=O)c1cc(-c2ccncc2)nc2ccccc12 | -17 | 56* | 2 | -1 | -3 | 8 | 12
COc1ccc(Cl)cc1NC(=O)CN(C)C(=O)c1cc2c(F)cccc2s1 | -16 | 58* | -7 | -2 | 1 | 1 | 17
COc1ccccc1NC(=O)CCCC(=O)OCC(=O)c1ccc(F)cc1 | -36 | -2 | -8 | -5 | 3 | -1 | x
Cc1cc(=O)[nH]c(N/N=C/c2c(C)nn(-c3ccccc3)c2Cl)n1 | 8 | 4 | 4 | 15 | -2 | 28 | x
O=C(/C=C/Nc1ccc(F)cc1)c1ccc(Br)cc1 | -136 | -163 | -3 | -117 | 2 | -164 | 15
Cc1ccc(CCN2CC(C(=O)NCCN(C)C)CC2=O)cc1 (configuration not stated) | 0 | 1 | -12 | 5 | -3 | 2 | x
NC1=CC(=O)c2cccc3cccc1c23 | x | -3 | x | x | -4 | 8 | x
Cc1[nH]c2ccc(F)cc2c1CCN(Cc1ccncc1)C(=S)Nc1cccc(F)c1 | -20 | 4 | -1 | 0 | 4 | -8 | x
O=C(CC(Cc1ccccc1)C(=O)O)Nc1ccc(F)cc1 (configuration not stated) | -47 | -12 | -2 | 10 | 3 | -7 | x
SMILES | NR2E3 ag-1 | Jurkat NFkB inh | GalR3 antag | Gli-Sufu block | NR2E3 ag-2 | 697 NFkB inh | Jurkat NFkB conf
COc1cc(NC(=O)N2CCNC2=O)cc(C(=O)Nc2cccc(C(F)(F)F)c2)c1 | -18 | 67* | -8 | 32 | 1 | -8 | 51*
O=C(CSc1nnc(-c2csc3c2CCCC3)o1)Nc1ccccc1 | -180 | -173 | 1 | -67 | 2 | -212 | -126
Cc1ccc(NC(=O)Nc2ccc3c(c2)N(C)C(=O)CS3)nc1 | -15 | 10 | 0 | -11 | -2 | -78 | x
Cc1ccc(C(=O)Nc2ccc3c(c2)nc2n3CCSC2)cc1 | -104 | -171 | -5 | -112 | 2 | -111 | -71
COc1ccc(-n2c(C)cc(-c3cn4cccc(C)c4n3)c2C)cc1 | -5 | 5 | -8 | 28 | -3 | 17 | x
CCCCS(=O)(=O)/C=C\C=C/S(=O)(=O)CCCC | 69 | 90* | x | 34 | -1 | -131 | 63*
C(=N\Nc1ccccn1)/c1ccc2c(c1)OCCO2 | -113 | -172 | -3 | -118 | 2 | -213 | -106
Cc1[nH]c2ccccc2c1CC(=O)Nc1ccc(Nc2cccnc2)c(-c2ccc(-c3ccccc3)cc2F)c1 | x | x | -7 | x | x | x | x
O=C(CN1C(=O)NC2(CCOc3ccccc32)C1=O)NCCc1ccccc1 (configuration not stated) | 5 | 64* | -5 | -11 | x | -1 | 14
COc1cccc(Cn2c(-c3nonc3N)nc3ccccc32)c1 | -58 | 51* | -5 | 15 | 2 | -19 | 34
Cc1cccc(Nc2nc(N)nc(CCl)n2)c1C | 17 | 88* | 2 | 81* | 0 | 34 | 24
Cc1ccsc1/C=N/NC(=O)c1nnn(-c2nonc2N)c1-c1ccccc1 | -14 | 2 | -10 | -17 | 4 | 28 | x
COc1cc(C(=O)N2CCN(c3ccc(C)cc3C)CC2)cc(OC)c1OC | -73 | 63* | -2 | 19 | 2 | -93 | 21
Cc1ccc(-c2csc(NC(=O)c3ccccc3Cl)c2C(=O)O)cc1 | -19 | -12 | -2 | 0 | 3 | -19 | x
CCN1CCN(c2ccc(S(=O)(=O)N3CCCCC3)cc2NC(=O)COc2ccc(F)cc2Cl)CC1 | -22 | -4 | -3 | 46 | 1 | -9 | x
CN=c1scc(-c2ccccc2F)n1/N=C/c1ccc(O)c(O)c1O | -98 | x | -3 | -30 | x | x | x
C#CCSc1nccc(-c2nn(-c3ccc(C)cc3)ccc2=O)n1 | -12 | 16 | 2 | 33 | 0 | 13 | x
COc1cccc(C2CC(=O)Nc3cc4c(cc32)CCC4)c1 (configuration not stated) | -8 | 61* | -6 | 25 | 3 | -56 | 51*
Cc1cc(Oc2cccc3c2S(=O)(=O)N([C@H](C)c2ccccc2)C[C@@H](COCc2ccccc2)O3)cc(C)c1C | x | x | -4 | x | x | x | x

Assay outcomes from PubChem BioAssay.
